UBC13 polyUb = blocks human UBC13 polyubiquitin chain formation. P61088. TR-FRET. actives 0.47% (n = 330,000). AID 485273. inhibition, % at 20 µM; in the data active = inhibition above about 45%, passing the limit was not always enough
RAD52 inh = RAD52 (human) annealing inhibition | inhibition, % at 18.7 µM | P43351 | AID 651710 | actives 0.46% (n = 360,000) | recombinant RAD52 DNA annealing, FRET fluorescence;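 active = every replicate showing at least 50% inhibition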
Neddyl block = blocks human cullin neddylation; actives 0.58% (n = 360,000); calls only at 25 µM; TR-FRET cullin neddylation, biochemical; AID 651699; in the data active = inhibition above about 36%
RAD54 branch = inhibitors of human RAD54 branch migration. inhibition, % at 10.4 µM. Q92698. RAD54 Holliday junction branch migration, FAM/BHQ fluorescence. actives 0.14% (n = 360,000). AID 602329;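 active = mean normalized replicate activity at least 40 and at least half of replicates scoring 40 or more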;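 note: inhibitors cause a drop in the FAM fluorescence signal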
FID counter = fluorescent intercalator displacement, NS3 helicase counter-screen. inhibition, % at 7.9 µM. actives 0.17% (n = 290,000). DNA fluorescent intercalator displacement, fluorescence; in the data active = inhibition above about 37%;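 note: higher means more ethidium bromide displaced from hairpin DNA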
Apaf-1 inh = human Apaf-1 inhibition; inhibition, % at 20 µM; O14727; reconstituted apoptosome caspase-3 activity, DEVD-Rh110 fluorescence; actives 0.71% (n = 330,000); active = inhibition of at least 40% at 20 µM
Target sequence (O14727 whole entry, looked up): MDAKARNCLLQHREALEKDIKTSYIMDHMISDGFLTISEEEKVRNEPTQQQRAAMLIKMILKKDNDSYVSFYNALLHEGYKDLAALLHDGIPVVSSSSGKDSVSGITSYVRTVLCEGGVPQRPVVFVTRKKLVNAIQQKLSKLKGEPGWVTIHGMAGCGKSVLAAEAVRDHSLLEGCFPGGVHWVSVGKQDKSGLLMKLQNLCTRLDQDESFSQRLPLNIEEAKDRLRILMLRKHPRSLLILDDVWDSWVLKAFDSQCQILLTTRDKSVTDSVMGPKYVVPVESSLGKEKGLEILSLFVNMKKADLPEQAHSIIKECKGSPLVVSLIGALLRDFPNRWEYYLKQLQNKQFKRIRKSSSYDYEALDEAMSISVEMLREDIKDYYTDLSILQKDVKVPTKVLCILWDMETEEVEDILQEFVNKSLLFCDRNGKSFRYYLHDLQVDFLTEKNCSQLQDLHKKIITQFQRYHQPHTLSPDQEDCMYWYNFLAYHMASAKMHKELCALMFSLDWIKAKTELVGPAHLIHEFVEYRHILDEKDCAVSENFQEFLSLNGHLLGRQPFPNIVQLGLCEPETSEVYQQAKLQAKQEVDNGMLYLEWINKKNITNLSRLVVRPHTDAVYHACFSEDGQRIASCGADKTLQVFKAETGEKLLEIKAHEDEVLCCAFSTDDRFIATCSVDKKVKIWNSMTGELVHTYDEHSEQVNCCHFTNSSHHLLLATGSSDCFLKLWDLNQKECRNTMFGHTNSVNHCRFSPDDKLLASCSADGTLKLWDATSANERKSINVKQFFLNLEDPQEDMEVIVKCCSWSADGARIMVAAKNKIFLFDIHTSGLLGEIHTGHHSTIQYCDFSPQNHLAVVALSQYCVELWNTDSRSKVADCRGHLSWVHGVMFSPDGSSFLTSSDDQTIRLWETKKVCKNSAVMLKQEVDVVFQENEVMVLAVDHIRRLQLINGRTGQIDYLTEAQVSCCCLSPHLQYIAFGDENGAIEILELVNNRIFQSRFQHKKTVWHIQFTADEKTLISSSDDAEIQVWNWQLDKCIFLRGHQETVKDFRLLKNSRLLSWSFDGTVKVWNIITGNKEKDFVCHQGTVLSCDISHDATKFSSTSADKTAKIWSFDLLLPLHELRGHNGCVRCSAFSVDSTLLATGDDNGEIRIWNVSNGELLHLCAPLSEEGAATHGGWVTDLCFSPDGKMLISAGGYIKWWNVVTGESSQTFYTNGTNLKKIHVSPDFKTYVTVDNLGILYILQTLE
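Assay system: Apoptosome proteins | Medium: pH 7.5 Hepes buffer with CHAPS, BSA, DTT | Also added: Cytochrome c and DEVD-Rh110 substrate | Times: 30 min plus 50 min, RT | Detection: Rhodamine 110 fluorescence at Ex 480/Em 540 nm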
Neddyl inh conf = confirmation of human cullin neddylation inhibitors | shares compounds with Neddyl block | TR-FRET cullin neddylation biochemical assay | calls only at 25 µM | actives 13% (n = 1,800); in the data active = inhibition above about 40%;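 note: neddylation substrate is the cullin 1 ring ligase complex with SKP2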
Each line names hits and unclear results; the compound was inactive in the other large screens (follow-up assays come after a bar, where shown). In the library only some 1.6% were active in any assay of this set; here they are far more common.

COC(=O)c1[nH]c2ccc(C)cc2c1NC(=O)CCN1CCN(Cc2ccc3c(c2)OCO3)CC1	Neddyl block active (no result: RAD52 inh) | Neddyl inh conf inactive
C[C@@H]1CN([C@@H](C)CO)C(=O)c2cc(/C=C/c3ccccc3)cnc2O[C@@H]1CN(C)S(=O)(=O)c1ccc(F)cc1	Neddyl block active (no result: UBC13 polyUb, FID counter, Apaf-1 inh) | Neddyl inh conf inactive
COc1cccc2cc(C(=O)NCCN3CCOCC3)oc12	Neddyl block active | Neddyl inh conf inactive
COC(=O)c1cc(OC)c(OC)c(OC)c1N	Neddyl block active (no result: RAD52 inh) | Neddyl inh conf inactive
O=C(O)c1cc(NCc2ccc3c(c2)OCO3)ccc1N1CCOCC1	Neddyl block active (no result: RAD52 inh) | Neddyl inh conf inactive
CCN(CC)c1ccc(/C=N/n2nnnc2N)c(O)c1	Neddyl block active (no result: RAD52 inh) | Neddyl inh conf active
c1ccc2nc3ccccc3nc2c1	none
CO[C@H]1CN(C)C(=O)c2cc(NC(C)=O)ccc2OC[C@@H](C)N(C(=O)c2ccccn2)C[C@@H]1C	none (no result: UBC13 polyUb, Neddyl block, FID counter, Apaf-1 inh)
N#Cc1nc(-c2ccccc2)oc1N1CCN(C(=O)c2ccco2)CC1	Neddyl block active | Neddyl inh conf inactive
Cc1nn(C)c(C)c1CN(C)C(=O)c1cc2nc(-c3ccco3)cc(C(F)(F)F)n2n1	Neddyl block active (no result: RAD52 inh) | Neddyl inh conf inactive
O=C(NCCc1ccc(Cl)cc1)c1ccc2c(=O)[nH]c3c(C(=O)NCC4CCCO4)sc(=S)n3c2c1 (stereo not drawn)	none (no result: UBC13 polyUb, Neddyl block, RAD54 branch, FID counter, Apaf-1 inh)
COc1ccc(-n2nnc3c(SCC(=O)Nc4ccccc4F)ncnc32)cc1	Neddyl block active (no result: RAD54 branch) | Neddyl inh conf inactive
O=C(NC1CCCCC1)C(c1ccc(C(F)(F)F)cc1)n1c(=O)c(-c2ccccc2)nc2ccccc21 (stereo not drawn)	Neddyl block active (no result: UBC13 polyUb, RAD54 branch, FID counter, Apaf-1 inh) | Neddyl inh conf inactive
C[C@@H]1CCCCO[C@H](CN(C)C(=O)Nc2ccc(C(F)(F)F)cc2)[C@H](C)CN([C@@H](C)CO)C(=O)c2cc(N(C)C)ccc2O1	RAD52 inh 78 (no result: UBC13 polyUb, Neddyl block, FID counter, Apaf-1 inh)
COc1cc(CNc2ccc(N3CCOCC3)c(C(=O)O)c2)ccc1OCC(N)=O	Neddyl block active (no result: RAD52 inh) | Neddyl inh conf inactive
O=C(NCc1ccccc1)[C@H]1[C@H](CO)[C@H]2Cn3c(cccc3=O)[C@@H]1N2	none (no result: UBC13 polyUb, Neddyl block, FID counter, Apaf-1 inh)
Cc1cc(NC(=O)CSCC(=O)N(C)Cc2ccc(F)cc2)no1	none
Cc1noc(C)c1NC(=O)NCC[C@H]1CC[C@H](NC(=O)c2ccccc2)[C@H](CO)O1	none (no result: UBC13 polyUb, Neddyl block, FID counter, Apaf-1 inh)
CN(C)C(=O)[C@H]1[C@H](CO)[C@H]2Cn3c(ccc(C4=CCCCC4)c3=O)[C@@H]1N2Cc1ccccc1	none (no result: UBC13 polyUb, Neddyl block, FID counter, Apaf-1 inh)
Cc1c(C(=O)Nc2ccc(S(N)(=O)=O)cc2)oc2ccc(Cl)cc12	Neddyl block active (no result: RAD54 branch) | Neddyl inh conf inactive
CC1C(O)=C(c2nc3ccccc3[nH]2)C(=N)N1c1ccccc1 (stereo not drawn)	Neddyl block active (no result: RAD52 inh) | Neddyl inh conf inactive
Cc1cccc(-c2n[nH]c(=S)n2/N=C/C=C/c2ccco2)c1	Neddyl block active | Neddyl inh conf inactive
COc1ccc2c3c(n(C)c2c1)[C@H](CO)N(C(=O)NC1CCCC1)CC31CN(C(C)=O)C1	none (no result: UBC13 polyUb, Neddyl block, RAD54 branch, FID counter, Apaf-1 inh)
Cc1ccc(C(=O)c2c3ccc(C(F)(F)F)cc3[n+]([O-])n2CCC(N)=O)cc1	none
COc1cccc(S(=O)(=O)Nc2ccc3c(c2)[C@H]2C[C@@H](CC(=O)NCc4ccc(Cl)cc4)O[C@H](CO)[C@H]2O3)c1	none (no result: UBC13 polyUb, Neddyl block, FID counter, Apaf-1 inh)
Cc1ccc(C)c(OCCCCN2CCCCC2)c1	none
Cc1nc2cc(F)ccc2n1C1CCN(C(=O)c2ccc(F)cc2F)CC1	none (no result: RAD54 branch)
COc1ccccc1Nc1nc(-c2ccccc2)nc2ccccc12	none (not shown: Neddyl block, RAD54 branch)
COCCCn1cnc2c(c1=O)c1nc3ccccc3nc1n2CCc1ccccc1	Neddyl block active (no result: RAD52 inh) | Neddyl inh conf inactive
O=C(NN1C(=O)c2ccccc2NC1c1cccnc1)c1ccccc1 (stereo not drawn)	Neddyl block active | Neddyl inh conf inactive
Cc1ccc(S(=O)(=O)N(C)C[C@H]2OCCCC[C@@H](C)Oc3ccc(NC(=O)CCCN(C)C)cc3C(=O)N([C@@H](C)CO)C[C@@H]2C)cc1	RAD52 inh 50 (no result: UBC13 polyUb, Neddyl block, FID counter, Apaf-1 inh)
CO[C@@H]1CN(C)C(=O)c2cc(NC(=O)c3ccc(F)cc3)ccc2OC[C@H](C)N(C(C)=O)C[C@H]1C	none (no result: UBC13 polyUb, Neddyl block, FID counter, Apaf-1 inh)
O=C(O)c1cccc(-c2ccc(/C=N/NC(=O)c3cccnc3)o2)c1	none (no result: RAD52 inh)
Clc1ccc2c(N3CCOCC3)ccnc2c1	none
COc1cccc(CCNC(=O)C2CCCN(c3ncnc4c3nc3n4CCCCC3)C2)c1OC (stereo not drawn)	none
COC(=O)CSC1=C(C#N)C(c2ccc(C)cc2)C2=C(CCCC2=O)N1 (stereo not drawn)	none (no result: RAD52 inh)
COc1cccc(/C=N/Nc2ncnc3c2[nH]c2ccc(C)cc23)c1OC	Neddyl block active (no result: RAD54 branch) | Neddyl inh conf inactive
N#Cc1ccc(-c2ccc3c(c2)[C@H]2[C@H](CCN2C(=O)c2ccncc2)[C@H](CO)N3)cc1	none (no result: UBC13 polyUb, RAD52 inh, Neddyl block, FID counter, Apaf-1 inh)
C[C@H](NC(=O)C[C@@H]1C=C[C@@H](NC(=O)Cc2ccccn2)[C@@H](CO)O1)c1ccccc1	none (no result: UBC13 polyUb, Neddyl block, FID counter, Apaf-1 inh)
Cc1ccccc1Cn1nc(C)c(NC(=O)c2cc3nc(-c4ccco4)cc(C(F)(F)F)n3n2)c1C	Neddyl block active (no result: UBC13 polyUb, RAD52 inh, Apaf-1 inh) | Neddyl inh conf inactive
O=C(N/N=C/c1cn(-c2ccccc2)nc1-c1ccccc1)c1ccco1	Neddyl block active (no result: RAD52 inh) | Neddyl inh conf inactive
COc1ccc2[nH]c(=O)c(CN(Cc3nnnn3Cc3ccccc3)CC3CCCO3)cc2c1 (stereo not drawn)	Neddyl block active (no result: RAD52 inh) | Neddyl inh conf inactive
Cc1cc(=O)oc2cc(OCc3nnc(-c4ccccc4Br)o3)ccc12	Neddyl block active (no result: RAD52 inh) | Neddyl inh conf inactive
Cc1cc(=O)oc2c(C)c(OC(C)C(=O)NCC3CCC(C(=O)O)CC3)ccc12 (stereo not drawn)	none
O=C(NC1C(=O)NNC1c1ccccc1)c1ccccc1 (stereo not drawn)	none (no result: RAD52 inh, RAD54 branch)
COc1ccc(-c2cn3cccnc3n2)cc1NC(=O)C1CCCC1	Neddyl block active (no result: RAD52 inh) | Neddyl inh conf inactive
Cc1c(OC(C)C(=O)NCC2CCC(C(=O)O)CC2)ccc2c3c(c(=O)oc12)CCCC3 (stereo not drawn)	Neddyl block active | Neddyl inh conf inactive
CNC[C@H]1OCCCC[C@H](C)Oc2ccc(NS(=O)(=O)c3ccc(C)cc3)cc2C(=O)N([C@@H](C)CO)C[C@@H]1C	none (no result: UBC13 polyUb, Neddyl block, FID counter, Apaf-1 inh)
CC(=O)Nc1ccc2nc(-c3ccccc3)cn2c1	Neddyl block active (no result: RAD54 branch) | Neddyl inh conf inactive
Nc1cccc2c(=O)[nH][nH]c(=O)c12	Neddyl block active (no result: UBC13 polyUb, RAD54 branch, FID counter, Apaf-1 inh) | Neddyl inh conf active
CCCOc1cccc(C2C(C(=O)c3cc4ccccc4o3)=C(O)C(=O)N2c2cc(C)on2)c1 (stereo not drawn)	Neddyl block active | Neddyl inh conf inactive
Cc1cc(C)cc(Nc2ccc(C(=O)O)cc2N)c1	none (not shown: RAD52 inh, Neddyl block)
CN(CCO)c1nc(N)c(C#N)c(CC#N)c1C#N	none
O=c1cc(-c2ccc(Br)cc2)[nH][nH]1	none (no result: RAD54 branch)

High-throughput results: PubChem BioAssay, several laboratories
